ChEMBL document CHEMBL5649170, “Sustained microglial depletion with CSF1R inhibitor impairs parenchymal plaque development in an Alzheimer's disease model” (Nat Commun, 2019)
One block for each compound: values may come before it. Activity calls are given as the source filed them. No cut-off for these calls is given here.

Key:
[1] = Drug concentration in wildtype mouse plasma at 75 ppm administered as rodent chow starting from 1.5 months and measured after 5 months; type: ADME, cell-free; details: route po, time 3.5 months
In short: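 WT or 5xFAD mice were fed PLX3397 in AIN-76A chow at 600 ppm or 75 ppm from 1.5 to 5 months of age. Terminal brain and plasma drug concentrations were determined at study end.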

[2] = Drug concentration in mouse plasma at 300 ppm administered as rodent chow for 14 days; type: ADME, cell-free; details: route po, time 14 day
[3] = target: T1, Macrophage colony-stimulating factor 1 receptor (Mus musculus) (UniProt P09581); assay: In vivo inhibition of CSF1R in wildtype mouse assessed as number of GFAP positive cells per FOV at 1200 ppm administered as rodent chow starting from 1.5 months to 4 months followed by compound removal and measured after 1 month by immunolabeling based confocal microscopic analysis (reference value: 1 to 7); type: functional; details: route po, time 2.5 months
T1 sequence (whole entry): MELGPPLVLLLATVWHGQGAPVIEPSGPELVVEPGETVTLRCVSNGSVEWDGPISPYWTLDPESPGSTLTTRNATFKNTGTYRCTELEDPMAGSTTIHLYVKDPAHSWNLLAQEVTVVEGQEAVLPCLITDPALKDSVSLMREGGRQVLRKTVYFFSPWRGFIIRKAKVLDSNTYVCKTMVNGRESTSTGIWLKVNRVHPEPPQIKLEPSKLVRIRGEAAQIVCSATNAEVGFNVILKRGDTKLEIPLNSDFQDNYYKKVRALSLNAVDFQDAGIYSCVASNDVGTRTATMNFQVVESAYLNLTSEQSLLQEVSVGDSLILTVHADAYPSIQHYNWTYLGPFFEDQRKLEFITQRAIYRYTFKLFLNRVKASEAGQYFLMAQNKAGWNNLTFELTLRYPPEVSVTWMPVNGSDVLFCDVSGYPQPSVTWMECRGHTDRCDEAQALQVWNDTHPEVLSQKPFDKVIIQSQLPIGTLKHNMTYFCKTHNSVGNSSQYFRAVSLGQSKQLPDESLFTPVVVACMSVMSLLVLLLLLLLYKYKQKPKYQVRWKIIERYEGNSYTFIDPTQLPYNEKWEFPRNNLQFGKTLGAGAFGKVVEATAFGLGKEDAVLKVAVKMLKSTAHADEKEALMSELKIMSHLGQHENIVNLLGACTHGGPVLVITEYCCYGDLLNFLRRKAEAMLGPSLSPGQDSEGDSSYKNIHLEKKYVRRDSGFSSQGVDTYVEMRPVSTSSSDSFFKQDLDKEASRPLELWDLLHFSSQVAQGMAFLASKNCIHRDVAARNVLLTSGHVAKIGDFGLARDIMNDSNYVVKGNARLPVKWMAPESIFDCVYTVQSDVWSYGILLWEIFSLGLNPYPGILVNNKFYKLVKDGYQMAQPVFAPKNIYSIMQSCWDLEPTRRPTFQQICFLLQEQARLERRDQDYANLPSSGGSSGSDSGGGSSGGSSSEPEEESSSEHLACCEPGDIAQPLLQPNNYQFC

[4] = test system: Mus musculus; assay: Prevention of Nell2 gene downregulation in 5XFAD mouse hippocampus at 1200 ppm administered as rodent chow starting from 1.5 months and measured after 7 months by Nanostring analysis; type: functional, tissue-based; details: route po, time 5.5 months
[5] = target: Casein kinase I isoform epsilon (Homo sapiens, UniProt P49674); assay: Inhibition of CSNK1E (unknown origin)
Casein kinase I isoform epsilon, sequence (P49674 whole entry, canonical isoform): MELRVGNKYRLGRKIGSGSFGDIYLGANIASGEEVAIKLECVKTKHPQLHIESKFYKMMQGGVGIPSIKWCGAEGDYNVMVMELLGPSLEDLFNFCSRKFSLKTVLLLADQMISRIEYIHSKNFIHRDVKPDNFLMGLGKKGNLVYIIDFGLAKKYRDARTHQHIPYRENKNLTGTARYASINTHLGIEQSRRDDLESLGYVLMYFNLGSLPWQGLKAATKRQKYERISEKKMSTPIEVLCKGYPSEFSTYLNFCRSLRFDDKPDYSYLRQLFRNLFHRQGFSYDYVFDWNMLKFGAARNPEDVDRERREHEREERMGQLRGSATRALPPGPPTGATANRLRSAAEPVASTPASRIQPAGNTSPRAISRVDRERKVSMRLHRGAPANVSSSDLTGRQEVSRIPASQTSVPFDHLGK

[6] = Effect on Ctsz gene expression in 5XFAD mouse hippocampus at 1200 ppm administered as rodent chow starting from 1.5 months and measured after 7 months by RNA-Seq analysis (reference value: 34.576 to 51.120 RPKM); type: functional; details: route po, time 5.5 months, 4015 h
[7] = test system: Mus musculus; assay: Effect on APP processing pathway in wildtype mouse assessed as C-terminal PS1 protein signal intensity in cortex at 1200 ppm administered as rodent starting from 1.5 months and measured after 7 months (reference value: 5.248 to 133.048 %); type: functional; details: route po, time 5.5 months, 4015 h
[8] = target: Macrophage-stimulating protein receptor (Homo sapiens, UniProt Q04912); assay: Inhibition of MST1R (unknown origin)
Macrophage-stimulating protein receptor, sequence (Q04912 25-304 limits assumed): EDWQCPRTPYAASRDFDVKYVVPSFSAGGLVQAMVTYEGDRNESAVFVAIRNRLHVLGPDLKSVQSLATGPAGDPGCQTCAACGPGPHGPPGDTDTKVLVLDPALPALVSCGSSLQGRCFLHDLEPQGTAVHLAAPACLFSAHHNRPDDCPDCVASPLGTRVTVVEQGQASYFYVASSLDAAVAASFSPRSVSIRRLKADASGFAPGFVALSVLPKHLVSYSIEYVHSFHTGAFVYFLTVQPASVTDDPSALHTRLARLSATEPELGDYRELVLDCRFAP
Macrophage-stimulating protein receptor, sequence (Q04912 310-1400 limits assumed): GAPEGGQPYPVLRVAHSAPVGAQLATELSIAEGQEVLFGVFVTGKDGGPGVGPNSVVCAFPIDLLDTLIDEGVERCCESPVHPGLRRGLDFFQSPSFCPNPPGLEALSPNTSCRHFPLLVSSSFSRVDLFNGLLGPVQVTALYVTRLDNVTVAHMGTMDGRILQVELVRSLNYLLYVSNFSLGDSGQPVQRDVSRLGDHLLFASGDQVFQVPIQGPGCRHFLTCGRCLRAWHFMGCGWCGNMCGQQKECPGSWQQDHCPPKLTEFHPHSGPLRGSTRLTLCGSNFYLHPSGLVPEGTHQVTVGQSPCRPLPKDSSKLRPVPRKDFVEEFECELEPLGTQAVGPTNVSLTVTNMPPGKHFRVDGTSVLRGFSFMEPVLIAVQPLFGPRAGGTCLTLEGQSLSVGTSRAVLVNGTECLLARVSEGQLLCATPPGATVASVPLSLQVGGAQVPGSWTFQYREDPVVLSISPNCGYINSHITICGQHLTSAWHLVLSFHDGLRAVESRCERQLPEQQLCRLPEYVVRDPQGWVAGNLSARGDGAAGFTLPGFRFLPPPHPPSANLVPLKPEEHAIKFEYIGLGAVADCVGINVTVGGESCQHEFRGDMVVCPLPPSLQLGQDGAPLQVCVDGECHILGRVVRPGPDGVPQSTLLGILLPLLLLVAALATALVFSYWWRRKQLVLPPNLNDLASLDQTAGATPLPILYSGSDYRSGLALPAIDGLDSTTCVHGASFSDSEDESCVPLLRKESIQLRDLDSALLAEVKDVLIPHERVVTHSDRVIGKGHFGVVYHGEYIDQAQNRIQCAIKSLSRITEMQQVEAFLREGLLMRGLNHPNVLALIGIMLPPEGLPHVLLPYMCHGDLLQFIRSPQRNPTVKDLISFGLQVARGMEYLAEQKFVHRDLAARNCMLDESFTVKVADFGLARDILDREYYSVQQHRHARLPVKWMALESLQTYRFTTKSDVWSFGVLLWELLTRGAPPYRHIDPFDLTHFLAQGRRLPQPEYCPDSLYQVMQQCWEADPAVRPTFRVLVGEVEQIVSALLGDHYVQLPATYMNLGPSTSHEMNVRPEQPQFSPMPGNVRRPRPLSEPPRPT

[9] = AUC (0 to infinity) in dog at 1.00 mg/kg, iv administered as single dose; type: ADME, organism-based, Canis lupus familiaris; details: in vivo
[10] = Drug concentration in 5XFAD mouse brain at 1200 ppm administered as rodent chow for 180 days; type: ADME, tissue-based; details: route po, time 180 day, read-out: Ct
[11] = Effect on Cx3cr1 gene expression in wild type mouse hippocampus at 1200 ppm administered as rodent chow starting from 1.5 months and measured after 7 months by RNA-Seq analysis (reference value: 9.911 to 12.014 RPKM); type: functional; details: route po, time 5.5 months, 4015 h
[12] = test system: Mus musculus; assay: Effect on APP processing pathway in wildtype mouse assessed as ADAM10 protein signal intensity in cortex at 1200 ppm administered as rodent starting from 1.5 months and measured after 7 months (reference value: 37.275 to 230.211 %); type: functional; details: route po, time 5.5 months, 4015 h
[13] = target: Serine/threonine-protein kinase MARK2 (Homo sapiens, UniProt Q7KZI7); assay: Inhibition of MARK2 (unknown origin)
Serine/threonine-protein kinase MARK2, sequence (Q7KZI7 whole entry): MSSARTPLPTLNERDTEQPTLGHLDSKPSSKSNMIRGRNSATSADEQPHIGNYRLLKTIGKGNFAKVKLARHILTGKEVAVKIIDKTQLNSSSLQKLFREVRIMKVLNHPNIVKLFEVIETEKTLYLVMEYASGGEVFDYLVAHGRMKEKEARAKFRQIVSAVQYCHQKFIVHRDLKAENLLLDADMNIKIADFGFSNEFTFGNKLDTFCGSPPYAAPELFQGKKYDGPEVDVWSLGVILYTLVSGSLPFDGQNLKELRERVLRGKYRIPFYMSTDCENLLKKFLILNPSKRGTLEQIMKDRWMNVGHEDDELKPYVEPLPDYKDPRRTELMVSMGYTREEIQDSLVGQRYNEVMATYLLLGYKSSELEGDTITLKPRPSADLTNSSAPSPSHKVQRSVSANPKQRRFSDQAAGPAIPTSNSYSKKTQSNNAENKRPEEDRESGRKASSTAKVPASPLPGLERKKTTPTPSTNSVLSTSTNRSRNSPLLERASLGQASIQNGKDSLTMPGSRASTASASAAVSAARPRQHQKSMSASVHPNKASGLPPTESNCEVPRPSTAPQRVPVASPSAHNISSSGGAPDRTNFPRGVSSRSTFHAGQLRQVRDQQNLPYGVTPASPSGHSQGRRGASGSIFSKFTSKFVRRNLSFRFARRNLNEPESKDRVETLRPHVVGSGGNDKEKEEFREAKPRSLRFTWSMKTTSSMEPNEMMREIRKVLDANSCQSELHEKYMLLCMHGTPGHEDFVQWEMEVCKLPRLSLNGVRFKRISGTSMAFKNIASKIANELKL

[14] = test system: Mus musculus; assay: Prevention of Trem2 gene upregulation in 5XFAD mouse hippocampus at 1200 ppm administered as rodent chow starting from 1.5 months and measured after 7 months by Nanostring analysis; type: functional, tissue-based; details: route po, time 5.5 months
[15] = Effect on C1qa gene expression in wild type mouse hippocampus at 1200 ppm administered as rodent chow starting from 1.5 months and measured after 7 months by RNA-Seq analysis (reference value: 17.148 to 23.051 RPKM); type: functional; details: route po, time 5.5 months, 4015 h
In short: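 WT and 5xFAD mice were treated with 1200 ppm PLX5622 chow or control chow from 1.5 to 7 months of age. Brains were microdissected into cortex, hippocampus and thalamus, and RNA was extracted from tissue powder. Whole-transcriptome RNA-Seq libraries were sequenced, with n = 4 per group per region (48 samples).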

[16] = AUC (0 to 24 hrs) in mouse plasma at 300 ppm administered as rodent chow for 14 days; type: ADME, cell-free; details: route po, time 14 day
[17] = Effect on Itgax gene expression in 5XFAD mouse hippocampus at 1200 ppm administered as rodent chow starting from 1.5 months and measured after 7 months by RNA-Seq analysis (reference value: 2.202 to 4.490 RPKM); type: functional; details: route po, time 5.5 months, 4015 h
[18] = test system: Mus musculus; assay: Antialzheimer activity in 5XFAD mouse assessed as percent change in claudin-5 intensity of thalamus at 1200 ppm administered as rodent chow starting from 1.5 months and measured after 4 months by immunolabeling analysis relative to control; type: functional; details: route po, time 2.5 months, 1825 h
[19] = Toxicity in wildtype mouse assessed as number of closed arm entries at 1200 ppm administered as rodent chow for 10 to 24 weeks by Elevated plus maze test (reference value: 11 to 33); details: in vivo, po, time 10-24 weeks
[20] = Effect on Ctsd gene expression in wild type mouse cortex at 1200 ppm administered as rodent chow starting from 1.5 months and measured after 7 months by RNA-Seq analysis (reference value: 110.927 to 117.612 RPKM); type: functional; details: route po, time 5.5 months, 4015 h
[21] = Toxicity in wildtype mouse assessed as number of entries to center zone at 1200 ppm administered as rodent chow for 10 to 24 weeks by Open field test (reference value: 19 to 63); details: in vivo, po, time 10-24 weeks
[22] = test system: Mus musculus; assay: Prevention of Itgam gene upregulation in 5XFAD mouse hippocampus at 1200 ppm administered as rodent chow starting from 1.5 months and measured after 7 months by Nanostring analysis; type: functional, tissue-based; details: route po, time 5.5 months

- concentration at 2555 h [1]: 12 µM
Compound: FC(F)(F)c1ccc(CNc2ccc(Cc3c[nH]c4ncc(Cl)cc34)cn2)cn1 [PEXIDARTINIB]

Compound: COc1ncc(F)cc1CNc1ccc(Cc2c[nH]c3ncc(C)cc23)c(F)n1 [PLX-5622]
- concentration at 336 h [2]: 4340 ng/mL
- Activity [3]: 3
- Activity [4]: Active
- IC50 [5]: > 1000 nM
- Activity [6]: 16.426 RPKM
- Activity [7]: 15.313%
- IC50 [8]: > 1000 nM
- AUC(0-inf) [9]: 6230 ng·h/mL
- concentration at 4320 h [10]: 2390 ng/mL
- Activity [11]: 0.074 RPKM
- Activity [12]: 59.835%
- IC50 [13]: > 1000 nM
- Activity [14]: Active
- Activity [15]: 0.17 RPKM
- AUC at 336 h [16]: 104000 ng·h/mL
- Activity [17]: 0.155 RPKM
- Activity [18]: 7.551%
- Activity [19]: 14
- Activity [20]: 76.394 RPKM
- Activity [21]: 14
- Activity [22]: Active
